ChEMBL document CHEMBL4680104, “Structure-Based Optimization of Small-Molecule Inhibitors for the β-Catenin/B-Cell Lymphoma 9 Protein-Protein Interaction” (J Med Chem, 2018)
Active and inactive are the calls of the source. The calls are words filed in the database; no cut-off is given here.

Legend:
SW480 [1] = test: Cytotoxic activity in human SW480 cells at 50 to 100 uM incubated for 4 hrs by LDH release assay; assay type: cell-based; settings: sw480, 4 h, dose 50-100 µM
Summary of the method: (§1)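 SW480 cells were seeded at 2 × 10^4 cells/well and kept overnight at 37 °C. They were then exposed to a range of inhibitor concentrations for 4 h. LDH in the culture supernatant was measured with a diagnostic kit by absorbance at 490 nm. Percent cytotoxicity was calculated from experimental release against maximum release, with background subtracted. Run in triplicate.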

HCT-116 = test: Cytotoxicity in human HCT-116 cells assessed as reduction in cell viability incubated for 72 hrs by MTS assay; assay type: functional, cell-based; settings: HCT-116, 72 h
Summary of the method: (§2)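 Cells seeded at 5 × 10^3 cells/well, kept overnight at 37 °C, then exposed to inhibitors at various concentrations for 72 h. Viability read with a freshly mixed PMS (0.92 mg/mL) : MTS (2 mg/mL) reagent at 1:19, incubated 3 h at 37 °C, A490 measured. […] Triplicate; mean ± SD.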

[2] = target: T1, beta-catenin-B-cell lymphoma 9 protein complex (Homo sapiens, UniProt P35222); test: Inhibition of protein interaction between C-terminal 6x-histidine tagged full-length beta-catenin (1 to 781 residues) (unknown origin)/N-terminal biotinylated human BCL9 ( 350 to 375 residues) incubated for 1 hr by Alpha-screen competitive inhibition assay; assay type: protein-complex assay
T1 sequence (P35222 whole entry): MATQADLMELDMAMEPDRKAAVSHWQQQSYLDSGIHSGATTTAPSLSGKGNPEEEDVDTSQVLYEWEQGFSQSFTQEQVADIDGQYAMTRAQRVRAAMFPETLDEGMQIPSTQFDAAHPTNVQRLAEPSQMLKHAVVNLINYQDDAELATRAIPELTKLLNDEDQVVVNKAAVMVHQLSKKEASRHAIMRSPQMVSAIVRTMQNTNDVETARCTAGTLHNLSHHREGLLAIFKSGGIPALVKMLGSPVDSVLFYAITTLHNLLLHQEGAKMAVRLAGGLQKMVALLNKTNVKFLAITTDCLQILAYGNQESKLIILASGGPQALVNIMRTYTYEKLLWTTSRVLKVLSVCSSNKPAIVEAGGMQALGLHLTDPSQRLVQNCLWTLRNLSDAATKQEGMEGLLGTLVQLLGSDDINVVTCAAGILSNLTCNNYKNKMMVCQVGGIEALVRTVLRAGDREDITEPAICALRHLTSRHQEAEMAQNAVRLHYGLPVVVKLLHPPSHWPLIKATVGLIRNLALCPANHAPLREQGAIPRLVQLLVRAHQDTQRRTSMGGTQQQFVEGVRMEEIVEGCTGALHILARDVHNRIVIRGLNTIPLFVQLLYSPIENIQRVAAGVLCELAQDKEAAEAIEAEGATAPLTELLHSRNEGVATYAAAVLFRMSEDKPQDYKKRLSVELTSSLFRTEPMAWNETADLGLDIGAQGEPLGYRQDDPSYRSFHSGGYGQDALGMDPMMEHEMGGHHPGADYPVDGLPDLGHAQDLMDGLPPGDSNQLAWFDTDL
T1 sequence (O00512 whole entry): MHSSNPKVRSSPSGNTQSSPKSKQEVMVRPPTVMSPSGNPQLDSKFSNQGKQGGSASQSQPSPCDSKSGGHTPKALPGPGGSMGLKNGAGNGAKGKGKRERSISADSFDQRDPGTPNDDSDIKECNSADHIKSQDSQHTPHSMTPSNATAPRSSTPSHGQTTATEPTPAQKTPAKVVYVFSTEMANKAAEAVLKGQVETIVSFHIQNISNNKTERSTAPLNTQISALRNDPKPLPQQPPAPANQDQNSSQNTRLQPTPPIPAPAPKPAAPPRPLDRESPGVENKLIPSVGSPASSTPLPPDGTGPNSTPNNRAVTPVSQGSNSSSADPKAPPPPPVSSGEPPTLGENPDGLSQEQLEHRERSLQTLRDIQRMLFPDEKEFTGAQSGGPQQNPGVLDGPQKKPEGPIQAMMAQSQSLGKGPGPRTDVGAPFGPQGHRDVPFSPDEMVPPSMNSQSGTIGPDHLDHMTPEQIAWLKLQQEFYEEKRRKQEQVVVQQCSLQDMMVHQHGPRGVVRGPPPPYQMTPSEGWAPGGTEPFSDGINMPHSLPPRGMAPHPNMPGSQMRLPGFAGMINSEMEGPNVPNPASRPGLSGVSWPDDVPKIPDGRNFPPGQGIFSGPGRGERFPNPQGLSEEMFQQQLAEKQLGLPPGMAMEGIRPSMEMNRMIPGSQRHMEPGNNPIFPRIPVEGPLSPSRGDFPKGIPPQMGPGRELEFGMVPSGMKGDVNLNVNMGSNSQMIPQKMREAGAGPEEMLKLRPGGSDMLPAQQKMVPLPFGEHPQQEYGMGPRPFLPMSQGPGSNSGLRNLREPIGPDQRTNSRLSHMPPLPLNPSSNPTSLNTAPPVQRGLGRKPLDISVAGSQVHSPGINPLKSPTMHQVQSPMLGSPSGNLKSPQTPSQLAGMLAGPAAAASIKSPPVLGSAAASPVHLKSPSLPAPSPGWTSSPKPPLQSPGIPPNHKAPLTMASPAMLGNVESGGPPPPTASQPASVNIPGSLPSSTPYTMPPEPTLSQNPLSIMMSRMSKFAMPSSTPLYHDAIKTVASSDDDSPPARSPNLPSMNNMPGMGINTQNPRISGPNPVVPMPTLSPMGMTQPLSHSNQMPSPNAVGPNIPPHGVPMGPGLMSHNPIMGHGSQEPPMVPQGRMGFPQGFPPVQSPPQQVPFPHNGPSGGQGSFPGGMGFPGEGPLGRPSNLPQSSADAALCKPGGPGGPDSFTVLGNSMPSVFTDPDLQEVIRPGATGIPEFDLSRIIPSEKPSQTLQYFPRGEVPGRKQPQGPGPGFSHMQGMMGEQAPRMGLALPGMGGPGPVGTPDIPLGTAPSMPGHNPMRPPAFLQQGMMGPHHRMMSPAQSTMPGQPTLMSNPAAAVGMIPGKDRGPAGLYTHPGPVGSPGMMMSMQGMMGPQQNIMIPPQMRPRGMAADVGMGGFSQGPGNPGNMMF
Summary of the method: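 Full-length β-catenin (residues 1–781) with a C-terminal His6 tag was expressed in E. coli BL21(DE3) after IPTG induction at 20 °C. It was purified by Ni-NTA, anion-exchange and size-exclusion chromatography. For the assay, 40 nM β-catenin was preincubated for 30 min at 4 °C with 5 nM biotinylated BCL9 or 10 nM biotinylated E-cadherin. Inhibitor was then added for 1 h at 4 °C, followed by 10 μg/mL donor and acceptor beads for 1 h at 4 °C. IC50 was obtained by nonlinear fit and converted to Ki by the Nikolovska-Coleska method. Triplicate, mean ± SD.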

SW480 [3] = test: Cytotoxicity in human SW480 cells assessed as reduction in cell viability incubated for 72 hrs by MTS assay; assay type: functional, cell-based; settings: SW480, 72 h; summary of the method: as §2
MDA-MB-231 = test: Cytotoxicity in human MDA-MB-231 cells assessed as reduction in cell viability incubated for 72 hrs by MTS assay; assay type: functional, cell-based; settings: MDA-MB-231, 72 h
Summary of the method: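 Triple-negative breast cancer line seeded at 5 × 10^3 cells/well, held overnight at 37 °C, then exposed to inhibitor over a concentration range for 72 h. Viability read out with a fresh 1:19 mix of PMS (0.92 mg/mL) and MTS (2 mg/mL), incubated 3 h at 37 °C, A490 measured.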

[4] = target: T2, beta-catenin-B-cell lymphoma 9 protein complex (Homo sapiens) (UniProt P35222+O00512); test: Inhibition of protein interaction between beta-catenin (unknown origin)/BCL9 in HEK293 cells transfected with beta-catenin assessed as reduction in Wnt/beta-catenin transactivation incubated for 24 hrs by Wnt-responsive FOP-Flash luciferase reporter assay; assay type: cell-based
Summary of the method: (§3)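 HEK293 cells were cotransfected using FuGENE6 with 45 ng TOPFlash or FOPFlash reporter, 135 ng pcDNA3.1-β-catenin and 20 ng pCMV-RL normalization reporter. After 24 h in DMEM with 10% FBS at 37 °C, inhibitors or DMSO were added for 24 h. Reporter activity was read with a dual luciferase system, normalized, and compared with DMSO-treated cells. Triplicate.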

[5] = target: T1, beta-catenin-B-cell lymphoma 9 protein complex; test: Inhibition of protein interaction between beta-catenin (unknown origin)/BCL9 in human SW480 cells transfected with beta-catenin assessed as reduction in Wnt/beta-catenin transactivation incubated for 24 hrs by Wnt-responsive TOP-Flash luciferase reporter assay; assay type: cell-based
[6] = target: T2, beta-catenin-B-cell lymphoma 9 protein complex (Homo sapiens); test: Inhibition of protein interaction between beta-catenin (unknown origin)/BCL9 in human HEK293 cells transfected with beta-catenin assessed as reduction in Wnt/beta-catenin transactivation incubated for 24 hrs by Wnt-responsive FOP-Flash luciferase reporter assay
A549 = test: Cytotoxicity in human A549 cells assessed as reduction in cell viability incubated for 72 hrs by MTS assay; assay type: functional, cell-based; settings: A549, 72 h; summary of the method: as §2
SW480 [7] = test: Cytotoxic activity in human SW480 cells at 800 uM incubated for 4 hrs by LDH release assay; assay type: cell-based; settings: sw480, 4 h; summary of the method: as §1
[8] = target: T1, beta-catenin-B-cell lymphoma 9 protein complex; test: Inhibition of protein interaction between beta-catenin (unknown origin)/BCL9 in HEK293 cells transfected with beta-catenin assessed as reduction in Wnt/beta-catenin transactivation incubated for 24 hrs by Wnt-responsive TOP-Flash luciferase reporter assay; assay type: cell-based; summary of the method: as §3

SMILES | Ki [2] | inhibition [4] | IC50 [5] | inhibition [6] | IC50 [8] | Activity (SW480 [1]) | IC50 (HCT-116) | IC50 (SW480 [3]) | IC50 (MDA-MB-231) | IC50 (A549) | Activity (SW480 [7])
Cl.Cl.O=C(Nc1ccc(O[C@H]2CCNC2)c(-c2ccc(F)cc2)c1)c1ccc(O[C@H]2CCNC2)c(C2=CCCCC2)c1 | 7.1 µM | Active | 8.7 µM | Active | – | Toxic | 6.9 µM | 3.7 µM | 3.4 µM | – | –
Cl.Cl.O=C(Nc1ccc(O[C@H]2CCNC2)c(-c2ccc(F)cc2)c1)c1ccc(O[C@H]2CCNC2)c(C2CCCCC2)c1 | 14 µM | – | – | – | – | Toxic | 3.8 µM | 6.6 µM | – | 3.8 µM | –
Cl.Cl.NC(=O)c1cccc(-c2cc(NC(=O)c3ccc(O[C@H]4CCNC4)c(-c4ccc(F)c(F)c4)c3)ccc2O[C@H]2CCNC2)c1 | 5.6 µM | – | – | – | – | – | – | 190 µM | – | – | Non-Toxic
Cc1ccc(-c2cc(NC(=O)c3ccc(O[C@H]4CCNC4)c(-c4ccc(F)c(F)c4)c3)ccc2O[C@H]2CCNC2)cc1.Cl.Cl | 6.5 µM | – | – | – | – | Toxic | – | 1.6 µM | – | – | –
Cl.Cl.O=C(Nc1cnc(O[C@H]2CCNC2)c(-c2ccc(F)cc2)c1)c1ccc(O[C@H]2CCNC2)c(-c2ccc(F)c(F)c2)c1 | 8.2 µM | Active | 7.7 µM | Active | 10 µM | Toxic | – | 1.7 µM | 3.1 µM | 29 µM | –
Cl.Cl.NC(=O)c1ccc(-c2cc(NC(=O)c3ccc(O[C@H]4CCNC4)c(-c4ccc(F)c(F)c4)c3)ccc2O[C@H]2CCNC2)cc1 | 4.7 µM | – | – | – | – | – | – | 160 µM | – | – | Non-Toxic
Cl.Cl.O=C(Nc1ccc(O[C@H]2CCNC2)c(-c2ccc(F)nc2)c1)c1ccc(O[C@H]2CCNC2)c(-c2ccc(F)c(F)c2)c1 | 16 µM | – | – | – | – | Toxic | – | 15 µM | – | – | –
Cc1cccc(-c2cc(NC(=O)c3ccc(O[C@H]4CCNC4)c(-c4ccc(F)c(F)c4)c3)ccc2O[C@H]2CCNC2)c1.Cl.Cl | 3.1 µM | – | – | – | – | Toxic | 1.4 µM | 2.2 µM | 1.4 µM | 4.5 µM | –
Cl.Cl.N#Cc1ccc(-c2cc(NC(=O)c3ccc(O[C@H]4CCNC4)c(-c4ccc(F)c(F)c4)c3)ccc2O[C@H]2CCNC2)cc1 | 3.8 µM | – | – | – | > 25 µM | Toxic | – | 6.1 µM | – | – | –
Cl.Cl.N#Cc1cccc(-c2cc(NC(=O)c3ccc(O[C@H]4CCNC4)c(-c4ccc(F)c(F)c4)c3)ccc2O[C@H]2CCNC2)c1 | 4.2 µM | – | – | – | > 25 µM | Toxic | – | 4.3 µM | – | – | –

The remaining molecules from weak to strong by Ki [2], led by results:

Ki [2] | inhibition [4] | IC50 [5] | inhibition [6] | IC50 [8] | SMILES | Activity (SW480 [1]) | IC50 (HCT-116) | IC50 (SW480 [3]) | IC50 (MDA-MB-231) | IC50 (A549) | Activity (SW480 [7])
19 µM | – | – | – | – | Cl.Cl.O=C(Nc1ccc(O[C@H]2CCNC2)c(-c2ccc(F)cc2)c1)c1ccc(O[C@H]2CCNC2)c(-c2ccc(F)nc2)c1 | Non-Toxic | – | 21 µM | – | – | –
7.3 µM | – | – | – | – | Cl.Cl.O=C(Nc1cnc(O[C@H]2CCNC2)c(-c2ccc(F)cc2)c1)c1cnc(O[C@H]2CCNC2)c(-c2ccc(F)c(F)c2)c1 | Toxic | – | 9.9 µM | – | – | –
5.9 µM | Active | 5.2 µM | Active | – | Cc1ccccc1-c1cc(NC(=O)c2ccc(O[C@H]3CCNC3)c(-c3ccc(F)c(F)c3)c2)ccc1O[C@H]1CCNC1.Cl.Cl | Toxic | 5.7 µM | 1.2 µM | 3.1 µM | 23 µM | –
5.2 µM | – | – | – | – | CC(=O)Nc1cccc(-c2cc(NC(=O)c3ccc(O[C@H]4CCNC4)c(-c4ccc(F)c(F)c4)c3)ccc2O[C@H]2CCNC2)c1.Cl.Cl | – | – | 160 µM | – | – | Non-Toxic
3.8 µM | – | – | – | – | Cl.Cl.O=C(Nc1ccc(O[C@H]2CCNC2)c(-c2ccccc2C(F)(F)F)c1)c1ccc(O[C@H]2CCNC2)c(-c2ccc(F)c(F)c2)c1 | Toxic | – | 2.6 µM | – | – | –
2.2 µM | Active | 7.9 µM | Active | 14 µM | Fc1ccc(-c2cc(-c3cnc4cc(O[C@H]5CCNC5)c(-c5ccc(F)c(F)c5)cc4c3)ccc2O[C@H]2CCNC2)cc1 | – | 2.2 µM | 1.7 µM | 3.1 µM | 7.5 µM | –
